# How the values were obtained:
# [1] = tested on: Mycobacterium tuberculosis; experiment: Antitubercular activity against active stage of Mycobacterium tuberculosis H37Ra ATCC 25177 after 8 days by XTT reduction menadione assay; assay type: functional; details: H37Ra ATCC 25177, 192 h
# Summary of the method: (§1)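 M. tuberculosis H37Ra (ATCC 25177), grown to log phase (OD 1.0) in M. pheli medium from -70°C stock, subcultured once before inoculation. Incubation 8 days (active) or 12 days (dormant). XRMA read-out as absorbance at 470 nm.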
# [2] = Selectivity index, ratio of GI50 for human HeLa cells to MIC for dormant stage of Mycobacterium tuberculosis H37Ra ATCC 25177 infected in human THP1 cells; assay type: toxicity, cell-based; details: read-out: Selectivity Index
# Summary of the method: (§2)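 Selectivity index is the cytotoxic GI50 against the named human cell line divided by the antimycobacterial value. Activity counted as specific when SI >10.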
# [3] = Selectivity index, ratio of GI50 for human PANC1 cells to MIC for dormant stage of Mycobacterium tuberculosis H37Ra ATCC 25177; assay type: toxicity; details: PANC-1 cells, read-out: Selectivity Index; summary of the method: as §2
# [4] = Cytotoxicity against human PANC1 cells assessed as growth inhibition by MTT assay; assay type: cell-based; details: PANC-1 cells
# Summary of the method: (§3)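 MTT assay in duplicate on THP-1 leukaemia, A549 lung adenocarcinoma, PANC-1 pancreatic adenocarcinoma and HeLa cervical carcinoma cells, all obtained from ECCC.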
# [5] = Selectivity index, ratio of GI50 for human PANC1 cells to MIC for active stage of Mycobacterium tuberculosis H37Ra ATCC 25177; assay type: toxicity; details: PANC-1 cells, read-out: Selectivity Index; summary of the method: as §2
# [6] = Selectivity index, ratio of GI50 for human HeLa cells to MIC for dormant stage of Mycobacterium tuberculosis H37Ra ATCC 25177; assay type: toxicity, cell-based; details: read-out: Selectivity Index; summary of the method: as §2
# [7] = Cytotoxicity against human HeLa cells assessed as growth inhibition by MTT assay; assay type: cell-based; summary of the method: as §3
# [8] = Selectivity index, ratio of GI50 for human A549 cells to MIC for dormant stage of Mycobacterium tuberculosis H37Ra ATCC 25177 infected in human THP1 cells; assay type: toxicity, cell-based; details: read-out: Selectivity Index; summary of the method: as §2
# [9] = Selectivity index, ratio of GI50 for human HeLa cells to MIC for active stage of Mycobacterium tuberculosis H37Ra ATCC 25177 infected in human THP1 cells; assay type: toxicity, cell-based; details: read-out: Selectivity Index; summary of the method: as §2
# [10] = tested on: Mycobacterium tuberculosis; experiment: Antitubercular activity against dormant stage of Mycobacterium tuberculosis H37Ra ATCC 25177 after 12 days by XTT reduction menadione assay; assay type: functional; details: H37Ra ATCC 25177, 288 h; summary of the method: as §1
# [11] = Cytotoxicity against human A549 cells assessed as growth inhibition by MTT assay; assay type: cell-based; summary of the method: as §3
# [12] = Selectivity index, ratio of GI50 for human A549 cells to MIC for dormant stage of Mycobacterium tuberculosis H37Ra ATCC 25177; assay type: toxicity; details: read-out: Selectivity Index; summary of the method: as §2
# [13] = Selectivity index, ratio of GI50 for human A549 cells to MIC for active stage of Mycobacterium tuberculosis H37Ra ATCC 25177; assay type: toxicity; details: read-out: Selectivity Index; summary of the method: as §2
# [14] = Cytotoxicity against human THP1 cells assessed as growth inhibition by MTT assay; assay type: cell-based; details: THP-1 cells; summary of the method: as §3
# [15] = Selectivity index, ratio of GI50 for human HeLa cells to MIC for active stage of Mycobacterium tuberculosis H37Ra ATCC 25177; assay type: toxicity, cell-based; details: read-out: Selectivity Index; summary of the method: as §2
# [16] = tested on: Mycobacterium tuberculosis; experiment: Antitubercular activity against active stage of Mycobacterium tuberculosis H37Ra ATCC 25177 infected in human THP1 cells after 8 days by nitrate reductase assay; assay type: functional; details: H37Ra ATCC 25177, 192 h
# Summary of the method: (§4)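 Ex vivo test of H37Ra in THP-1 cells by nitrate reductase assay, absorbance read at 540 nm. Active stage incubated 8 days and dormant stage 12 days. H37Ra (ATCC 25177) grown in M. pheli medium to OD 1.0 and subcultured once from -70°C stock.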
# [17] = Selectivity index, ratio of GI50 for human PANC1 cells to MIC for active stage of Mycobacterium tuberculosis H37Ra ATCC 25177 infected in human THP1 cells; assay type: toxicity, cell-based; details: PANC-1 cells, read-out: Selectivity Index; summary of the method: as §2
# [18] = Selectivity index, ratio of GI50 for human A549 cells to MIC for active stage of Mycobacterium tuberculosis H37Ra ATCC 25177 infected in human THP1 cells; assay type: toxicity, cell-based; details: read-out: Selectivity Index; summary of the method: as §2
# [19] = Selectivity index, ratio of GI50 for human PANC1 cells to MIC for dormant stage of Mycobacterium tuberculosis H37Ra ATCC 25177 infected in human THP1 cells; assay type: toxicity, cell-based; details: PANC-1 cells, read-out: Selectivity Index; summary of the method: as §2
# [20] = tested on: Mycobacterium tuberculosis; experiment: Antitubercular activity against dormant stage of Mycobacterium tuberculosis H37Ra ATCC 25177 infected in human THP1 cells after 12 days by nitrate reductase assay; assay type: functional; details: H37Ra ATCC 25177, 288 h; summary of the method: as §4
Compound,MIC [1] [µg/mL],selectivity ratio [2],selectivity ratio [3],GI50 [4] [µg/mL],selectivity ratio [5],selectivity ratio [6],GI50 [7] [µg/mL],selectivity ratio [8],selectivity ratio [9],MIC [10] [µg/mL],GI50 [11] [µg/mL],selectivity ratio [12],selectivity ratio [13],GI50 [14] [µg/mL],selectivity ratio [15],MIC [16] [µg/mL],selectivity ratio [17],selectivity ratio [18],selectivity ratio [19],MIC [20] [µg/mL]
COc1cc(-c2[nH]c(=S)[nH]c(=O)c2C#N)cc(OC)c1OC,> 30,6,> 6,> 100,> 3,4,63.7,> 9,2,17.3,> 100,> 6,> 3,> 100,2,> 30,> 3,> 3,> 9,11.3
COc1cc(-c2nc(SCCCn3cnc4sc5c(c4c3=O)CCCC5)n(S(=O)(=O)c3ccc(C)cc3)c(=O)c2C#N)cc(OC)c1OC,> 30,< 2,> 3,> 100,> 3,2,64.2,> 3,2,> 30,> 100,> 3,> 3,> 100,2,> 30,> 3,> 3,> 3,> 30
C#CCn1c(SCCCn2cnc3sc4c(c3c2=O)CCCC4)nc(-c2cc(OC)c(OC)c(OC)c2)c(C#N)c1=O,> 30,–,> 3,> 100,> 3,2,66.3,> 3,2,> 30,> 100,> 3,> 3,> 100,2,> 30,> 3,> 3,> 3,> 30
Cc1ccc(-c2nc(S)nc(O)c2C#N)cc1,> 30,2,> 3,> 100,> 3,2,67.6,3,2,> 30,86.7,< 3,3,88.9,2,> 30,> 3,< 3,> 3,> 30
CC(=O)O[C@H]1C(=O)[C@@]2(C)[C@H]([C@H](OC(=O)c3ccccc3)[C@]3(O)C[C@H](OC(=O)[C@H](O)[C@@H](NC(=O)c4ccccc4)c4ccccc4)C(C)=C1C3(C)C)[C@]1(OC(C)=O)CO[C@@H]1C[C@@H]2O [PACLITAXEL],–,–,–,0.128,–,–,–,–,–,–,–,–,–,–,–,–,–,–,–,–
CO[C@H]1/C=C/O[C@@]2(C)Oc3c(C)c(O)c4c(O)c(c(/C=N/N5CCN(C)CC5)c(O)c4c3C2=O)NC(=O)/C(C)=C\C=C\[C@H](C)[C@H](O)[C@@H](C)[C@@H](O)[C@@H](C)[C@H](OC(C)=O)[C@@H]1C [RIFAMPIN],0.41,–,208,–,244,208,–,–,196,0.48,–,208,244,0.14,244,0.51,196,196,–,0.75
